# From ChEMBL document CHEMBL4316619 (Bioorg Med Chem Lett, 2019)
# Calls of active or inactive are those of the source. The rule behind the calls is not given here.
# Assays:
# [1] = Drug level in C57BL/6 mouse plasma at 30 mg/kg, ip measured at 48 hrs; format: ADME, organism-based
# Outline: (§1)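 Male C57BL/6 mice, single intraperitoneal 30 mg/kg dose, N=3. Plasma, liver and lung concentrations followed over time to give concentration-time profiles, from which Tmax, Cmax, terminal t1/2, AUClast and AUCINF were derived.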
# [2] = Drug level in C57BL/6 mouse liver at 30 mg/kg, ip measured at 0.5 hrs; format: ADME, organism-based; conditions: in vivo
# Outline: (§2)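 Male C57BL/6 mice received a single intraperitoneal dose of 30 mg/kg (N=3). Compound concentrations were followed over time in plasma, liver and lung. Tmax, Cmax, terminal t1/2, AUClast and AUCINF were derived from the mean concentration-time profiles.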
# [3] = Toxicity in C57BL/6 mouse assessed as adverse effect at 30 mg/kg, ip; format: organism-based; conditions: in vivo
# [4] = Stability of the compound in mouse liver microsomes assessed as parent compound remaining measured immediately; format: ADME, Microsome; conditions: read-out: Stability
# Outline: (§3)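 Mouse liver microsomes; percent parent compound remaining measured at 0, 15 and 30 min.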
# [5] = Drug level in C57BL/6 mouse liver at 30 mg/kg, ip measured at 3 hrs; format: ADME, organism-based; conditions: in vivo; outline: as §2
# [6] = AUClast in C57BL/6 mouse liver at 30 mg/kg, ip; format: ADME, organism-based; parameters: dose 30 mg/kg, time 0 - last, route intraperitoneal; outline: as §2
# [7] = Drug level in C57BL/6 mouse lung at 30 mg/kg, ip measured at 48 hrs; format: ADME, organism-based; conditions: in vivo; outline: as §2
# [8] = AUClast in C57BL/6 mouse lung at 30 mg/kg, ip; format: ADME, organism-based; parameters: dose 30 mg/kg, route intraperitoneal, time 0 - last; outline: as §2
# [9] = Apparent permeability across basolateral to apical side in human Caco2 cells measured after 2 hrs; format: ADME, cell-based; conditions: caco-2, 2 h
# Outline: (§4)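 Permeability was measured across Caco-2 monolayers in both directions, apical to basolateral and basolateral to apical. […] Runs were done with and without 3% BSA, and mass recovery (%) was reported for each direction. Efflux ratio = Papp B→A / Papp A→B.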
# [10] = Tmax in C57BL/6 mouse lung at 30 mg/kg, ip; format: ADME, organism-based; outline: as §1
# [11] = Cmax in C57BL/6 mouse liver at 30 mg/kg, ip; format: ADME, organism-based; parameters: dose 30 mg/kg, route intraperitoneal; outline: as §2
# [12] = Drug level in C57BL/6 mouse liver at 30 mg/kg, ip measured at 1 hrs; format: ADME, organism-based; conditions: in vivo; outline: as §2
# [13] = Apparent permeability across basolateral to apical side in human Caco2 cells measured after 2 hrs in presence of 3% BSA; format: ADME, cell-based; conditions: caco-2, 2 h; outline: as §4
# Influenza A virus [14] = test: Antiviral activity against Influenza A virus A/PR/8/34 (H1N1) infected in MDCK cells assessed as fold reduction in virus titer at 10 uM measured after 48 hrs by hemagglutination assay relative to control; format: functional, A/Puerto Rico/8/1934(H1N1)
# Outline: (§5)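 MDCK cells were infected with A/PR/8/34 (H1N1) at MOI 0.1 and incubated with compound for 48 h. Supernatant virus was then quantified by hemagglutination assay and standard TCID50 analysis. The single-concentration screen used 10 μM and reports fold reduction in titer. Dose-response runs used triplicate cultures, with percent titer decrease back-calculated from TCID50.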
# [15] = Drug level in C57BL/6 mouse lung at 30 mg/kg, ip measured at 12 hrs; format: ADME, organism-based; conditions: in vivo; outline: as §2
# Influenza A virus [16] = test: Antiviral activity against Influenza A virus A/PR/8/34 (H1N1) infected in MDCK cells assessed as 3-log reduction in virus titer measured after 48 hrs by hemagglutination assay; format: functional, A/Puerto Rico/8/1934(H1N1); outline: as §5
# [17] = Apparent permeability across apical to basolateral side in human Caco2 cells assessed as drug recovery in presence of 3% BSA; format: ADME, cell-based; conditions: caco-2; outline: as §4
# [18] = Drug level in C57BL/6 mouse lung at 30 mg/kg, ip measured at 8 hrs; format: ADME, organism-based; conditions: in vivo; outline: as §2
# [19] = Stability of the compound in mouse liver microsomes assessed as parent compound remaining measured after 15 mins; format: ADME, Microsome; conditions: read-out: Stability; outline: as §3
# Influenza A virus [20] = test: Antiviral activity against Influenza A virus A/PR/8/34 (H1N1) infected in MDCK cells assessed as reduction in virus titer measured after 48 hrs by hemagglutination assay; format: functional; conditions: A/Puerto Rico/8/1934(H1N1); outline: as §5
# [21] = Drug level in C57BL/6 mouse lung at 30 mg/kg, ip measured at 4 hrs; format: ADME, organism-based; conditions: in vivo; outline: as §2
# MDCK = test: Cytotoxicity against MDCK cells assessed as reduction in cell viability up to 100 uM measured after 48 hrs by CellTiter Glo assay; format: cell-based, Canis lupus familiaris; conditions: dog
# Outline: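 MDCK cells were incubated with compound under the conditions of the 48 h replication assay. Cytotoxicity was read with the CellTiter-Glo ATP viability assay. Follow-up viability testing used 5, 10, 50 and 100 μM.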
# [22] = Tmax in C57BL/6 mouse liver at 30 mg/kg, ip; format: ADME, organism-based; outline: as §1
# [23] = Drug level in C57BL/6 mouse lung at 30 mg/kg, ip measured at 1 hrs; format: ADME, organism-based; conditions: in vivo; outline: as §2
# [24] = Terminal half life in C57BL/6 mouse liver at 30 mg/kg, ip; format: ADME, organism-based; conditions: read-out: beta t1/2 (converted); outline: as §1
# [25] = Apparent permeability across basolateral to apical side in human Caco2 cells assessed as drug recovery; format: ADME, cell-based; conditions: caco-2; outline: as §4
# [26] = Drug level in C57BL/6 mouse plasma at 30 mg/kg, ip measured at 24 hrs; format: ADME, organism-based; outline: as §1
# [27] = AUC (infinity) in C57BL/6 mouse lung at 30 mg/kg, ip; format: ADME, organism-based; parameters: dose 30 mg/kg, route intraperitoneal, time infinity; outline: as §2
# [28] = Drug level in C57BL/6 mouse liver at 30 mg/kg, ip measured at 0.083 hrs; format: ADME, organism-based; conditions: in vivo; outline: as §2
# [29] = target: Luciferin 4-monooxygenase (Photinus pyralis) (UniProt P08659); test: Effect on firefly luciferase activity expressed in 293 cells at 50 uM by luminescence assay; format: cell-based
# [30] = Cmax in C57BL/6 mouse plasma at 30 mg/kg, ip; format: ADME, organism-based; parameters: dose 30 mg/kg, route intraperitoneal; conditions: mouse, in vivo; outline: as §2
# [31] = Drug level in C57BL/6 mouse liver at 30 mg/kg, ip measured at 12 hrs; format: ADME, organism-based; conditions: in vivo; outline: as §2
# [32] = Drug level in C57BL/6 mouse liver at 30 mg/kg, ip measured at 48 hrs; format: ADME, organism-based; conditions: in vivo; outline: as §2
# [33] = Apparent permeability across basolateral to apical side in human Caco2 cells assessed as drug recovery in presence of 3% BSA; format: ADME, cell-based; conditions: caco-2; outline: as §4
# [34] = Apparent permeability across apical to basolateral side in human Caco2 cells measured after 2 hrs; format: ADME, cell-based; conditions: caco-2, 2 h; outline: as §4
# [35] = Apparent permeability across apical to basolateral side in human Caco2 cells assessed as drug recovery; format: ADME, cell-based; conditions: caco-2; outline: as §4
# [36] = Drug level in C57BL/6 mouse plasma at 30 mg/kg, ip measured at 4 hrs; format: ADME, organism-based; outline: as §1
# [37] = Drug level in C57BL/6 mouse lung at 30 mg/kg, ip measured at 0.083 hrs; format: ADME, organism-based; conditions: in vivo; outline: as §2
# [38] = Aqueous kinetic solubility of the compound; format: physicochemical; conditions: buffer
# [39] = Drug level in C57BL/6 mouse lung at 30 mg/kg, ip measured at 24 hrs; format: ADME, organism-based; conditions: in vivo; outline: as §2
# [40] = Drug level in C57BL/6 mouse liver at 30 mg/kg, ip measured at 4 hrs; format: ADME, organism-based; conditions: in vivo; outline: as §2
# [41] = AUClast in C57BL/6 mouse plasma at 30 mg/kg, ip; format: ADME, organism-based; parameters: dose 30 mg/kg, route intraperitoneal, time 0 - last; outline: as §2
# Saccharomyces cerevisiae = test: Effect on growth of Yeast 9526-6-2 harboring pYES at 50 uM measured up to 60 hrs; format: organism-based; conditions: in vivo
# Outline: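 Control yeast carrying empty pYES and NS1-expressing NS1-pYES strain grown with DMSO or compound at 50 μM. Growth measured as OD600 at 22, 42 and 60 h.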
# Chain of Luciferin 4-monooxygenase (Photinus pyralis) (P08659 whole entry): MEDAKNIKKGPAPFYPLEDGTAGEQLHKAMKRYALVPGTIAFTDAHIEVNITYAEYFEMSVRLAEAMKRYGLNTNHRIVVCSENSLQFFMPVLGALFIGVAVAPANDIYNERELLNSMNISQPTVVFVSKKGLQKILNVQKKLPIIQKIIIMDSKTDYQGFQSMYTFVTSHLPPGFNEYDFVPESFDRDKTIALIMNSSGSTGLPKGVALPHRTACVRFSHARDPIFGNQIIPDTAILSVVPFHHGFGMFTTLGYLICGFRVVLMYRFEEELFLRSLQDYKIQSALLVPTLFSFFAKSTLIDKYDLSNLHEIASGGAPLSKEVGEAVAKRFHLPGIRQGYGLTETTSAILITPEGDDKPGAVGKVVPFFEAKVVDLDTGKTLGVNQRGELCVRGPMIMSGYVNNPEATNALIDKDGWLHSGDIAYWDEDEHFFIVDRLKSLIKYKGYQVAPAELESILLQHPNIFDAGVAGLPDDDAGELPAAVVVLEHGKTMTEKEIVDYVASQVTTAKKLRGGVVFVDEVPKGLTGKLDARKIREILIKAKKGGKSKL
structure (smiles),measurement,setting,value
COc1cc(-c2ccnc3c2c(C)nn3-c2ccc(C(F)(F)F)cc2)ccc1O,concentration at 48 h,[1],3 nM
same,Drug uptake,[2],62599 nmol/kg
same,Activity,[3],Non-Toxic
same,remaining at 0 min,[4],100%
same,Drug uptake,[5],10058 nmol/kg
same,AUC(0-t),[6],80200 ng·h/mL
same,Drug uptake,[7],15 nmol/kg
same,AUC(0-t),[8],53900 ng·h/mL
same,Papp,[9],0.23 ×10⁻⁶ cm/s
same,Tmax,[10],15 min
same,Cmax,[11],49600 ng/mL
same,Drug uptake,[12],44487 nmol/kg
same,Papp,[13],0.27 ×10⁻⁶ cm/s
same,fold change (FC),Influenza A virus [14],128
same,Drug uptake,[15],1741 nmol/kg
same,TCID50,Influenza A virus [16],1.6 µM
same,Drug recovery,[17],49%
same,Drug uptake,[18],3931 nmol/kg
same,remaining at 0.25 h,[19],66%
same,IC90,Influenza A virus [20],155 nM
same,Drug uptake,[21],11477 nmol/kg
same,Activity,MDCK,Non-Toxic
same,Tmax,[22],15 min
same,Drug uptake,[23],26592 nmol/kg
same,half-life,[24],282 min
same,Drug recovery,[25],9%
same,concentration at 24 h,[26],20 nM
same,AUC(0-inf),[27],53900 ng·h/mL
same,Drug uptake,[28],114014 nmol/kg
same,Activity,[29],inactive
same,Cmax,[30],2437 ng/mL
same,Drug uptake,[31],1984 nmol/kg
same,Drug uptake,[32],23 nmol/kg
same,Drug recovery,[33],81%
same,Papp,[34],0.1 ×10⁻⁶ cm/s
same,Drug recovery,[35],5%
same,concentration at 4 h,[36],1200 nM
same,Drug uptake,[37],20891 nmol/kg
same,Kinetic_solubility,[38],3.1 µM
same,Drug uptake,[39],168 nmol/kg
same,Drug uptake,[40],13997 nmol/kg
same,AUC(0-t),[41],7660 ng·h/mL
same,Activity,Saccharomyces cerevisiae,Non-Toxic
